Source: ChEMBL document CHEMBL1134307, “trans-4-[4-(Methoxyphenyl)cyclohexyl]-1-arylpiperazines: a new class of potent and selective 5-HT(1A) receptor ligands as conformationally constrained analogues of 4-[3-(5-methoxy-1,2,3,4-tetrahydronaphthalen-1-yl)propyl]-1-arylpiperazines” (J Med Chem, 2001)

Legend:
[1] = target: T1, Alpha-1B adrenergic receptor (Homo sapiens, UniProt P35368); experiment: Binding affinity was determined on human cloned alpha-1B adrenergic receptor
T1 sequence (P35368 whole entry): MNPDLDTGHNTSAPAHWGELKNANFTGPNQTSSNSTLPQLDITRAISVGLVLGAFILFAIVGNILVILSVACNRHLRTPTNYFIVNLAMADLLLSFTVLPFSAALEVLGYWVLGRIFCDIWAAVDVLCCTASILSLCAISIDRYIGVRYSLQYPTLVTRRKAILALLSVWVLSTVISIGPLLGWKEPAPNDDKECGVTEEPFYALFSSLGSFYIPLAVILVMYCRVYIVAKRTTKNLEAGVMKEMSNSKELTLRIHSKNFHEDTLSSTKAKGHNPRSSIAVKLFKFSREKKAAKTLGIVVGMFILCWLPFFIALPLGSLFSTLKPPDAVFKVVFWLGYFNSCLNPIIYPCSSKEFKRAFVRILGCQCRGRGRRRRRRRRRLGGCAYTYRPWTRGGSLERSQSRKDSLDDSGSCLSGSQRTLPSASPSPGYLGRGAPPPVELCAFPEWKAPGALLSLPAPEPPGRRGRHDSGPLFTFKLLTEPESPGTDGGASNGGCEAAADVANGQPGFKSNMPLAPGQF
How it was run: (§1)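 Membranes from CHO cells stably expressing each human α1-adrenoceptor subtype, incubated in 50 mM Tris pH 7.4 with 0.2 nM [3H]prazosin and competing drugs (1 pM–10 µM), 30 min at 25 °C. Nonspecific binding with 10 µM phentolamine. Stopped with ice-cold Tris and filtration through 0.2% PEI-pretreated filters.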

[2] = target: T2, Alpha-1D adrenergic receptor (Homo sapiens, UniProt P25100); experiment: Binding affinity towarda alpha-1D adrenergic receptor; how it was run: as §1
T2 sequence (P25100 whole entry): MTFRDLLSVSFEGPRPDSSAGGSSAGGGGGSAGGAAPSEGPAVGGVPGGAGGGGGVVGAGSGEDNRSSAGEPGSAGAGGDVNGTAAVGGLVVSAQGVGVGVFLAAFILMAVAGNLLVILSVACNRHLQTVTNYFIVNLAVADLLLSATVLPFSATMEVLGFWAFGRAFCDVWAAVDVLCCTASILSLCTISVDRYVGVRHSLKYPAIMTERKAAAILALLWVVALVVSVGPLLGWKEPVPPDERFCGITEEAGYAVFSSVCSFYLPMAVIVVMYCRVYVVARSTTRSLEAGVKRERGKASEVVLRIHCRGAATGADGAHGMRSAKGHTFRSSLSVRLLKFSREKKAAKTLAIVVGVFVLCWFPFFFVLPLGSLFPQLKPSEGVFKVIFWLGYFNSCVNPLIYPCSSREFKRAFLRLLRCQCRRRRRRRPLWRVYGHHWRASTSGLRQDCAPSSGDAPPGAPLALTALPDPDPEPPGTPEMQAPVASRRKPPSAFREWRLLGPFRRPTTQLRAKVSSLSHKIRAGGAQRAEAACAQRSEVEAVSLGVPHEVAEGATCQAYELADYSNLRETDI

[3] = target: T3, Adrenergic receptor alpha-1 (Rattus norvegicus, UniProt P15823+P23944+P43140); experiment: Binding affinity towards alpha-1 adrenergic receptor in rat cortical membranes; type: cell membranes
T3 sequence (P15823 whole entry): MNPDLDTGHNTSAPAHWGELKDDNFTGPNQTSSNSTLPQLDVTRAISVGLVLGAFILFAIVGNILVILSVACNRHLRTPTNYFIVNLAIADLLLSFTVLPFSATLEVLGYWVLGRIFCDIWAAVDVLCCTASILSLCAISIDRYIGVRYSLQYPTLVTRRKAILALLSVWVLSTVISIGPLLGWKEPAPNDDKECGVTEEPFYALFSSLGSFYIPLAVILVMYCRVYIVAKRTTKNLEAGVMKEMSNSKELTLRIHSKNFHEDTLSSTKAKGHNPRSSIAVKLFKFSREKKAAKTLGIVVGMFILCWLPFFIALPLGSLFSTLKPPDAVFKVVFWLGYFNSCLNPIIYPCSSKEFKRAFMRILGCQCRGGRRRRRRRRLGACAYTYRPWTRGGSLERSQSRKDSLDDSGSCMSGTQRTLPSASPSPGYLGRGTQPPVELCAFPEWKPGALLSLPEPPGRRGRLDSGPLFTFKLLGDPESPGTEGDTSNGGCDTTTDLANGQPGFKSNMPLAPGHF
T3 sequence (P23944 whole entry): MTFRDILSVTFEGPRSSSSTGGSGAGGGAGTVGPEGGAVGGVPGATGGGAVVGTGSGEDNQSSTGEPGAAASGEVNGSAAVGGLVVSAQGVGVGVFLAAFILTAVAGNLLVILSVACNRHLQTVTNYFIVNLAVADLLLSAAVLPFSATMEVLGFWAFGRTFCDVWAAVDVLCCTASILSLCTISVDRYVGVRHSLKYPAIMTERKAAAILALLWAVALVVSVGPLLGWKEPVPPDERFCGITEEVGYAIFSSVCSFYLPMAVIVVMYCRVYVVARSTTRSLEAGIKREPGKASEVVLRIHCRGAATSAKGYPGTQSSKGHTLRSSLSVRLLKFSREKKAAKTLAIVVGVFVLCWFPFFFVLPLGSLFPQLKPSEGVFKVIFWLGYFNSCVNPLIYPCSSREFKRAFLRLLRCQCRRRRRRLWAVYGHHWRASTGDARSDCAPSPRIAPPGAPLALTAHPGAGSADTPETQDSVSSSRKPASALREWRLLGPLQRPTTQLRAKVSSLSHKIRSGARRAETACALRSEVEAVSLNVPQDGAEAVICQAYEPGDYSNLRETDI
T3 sequence (P43140 whole entry): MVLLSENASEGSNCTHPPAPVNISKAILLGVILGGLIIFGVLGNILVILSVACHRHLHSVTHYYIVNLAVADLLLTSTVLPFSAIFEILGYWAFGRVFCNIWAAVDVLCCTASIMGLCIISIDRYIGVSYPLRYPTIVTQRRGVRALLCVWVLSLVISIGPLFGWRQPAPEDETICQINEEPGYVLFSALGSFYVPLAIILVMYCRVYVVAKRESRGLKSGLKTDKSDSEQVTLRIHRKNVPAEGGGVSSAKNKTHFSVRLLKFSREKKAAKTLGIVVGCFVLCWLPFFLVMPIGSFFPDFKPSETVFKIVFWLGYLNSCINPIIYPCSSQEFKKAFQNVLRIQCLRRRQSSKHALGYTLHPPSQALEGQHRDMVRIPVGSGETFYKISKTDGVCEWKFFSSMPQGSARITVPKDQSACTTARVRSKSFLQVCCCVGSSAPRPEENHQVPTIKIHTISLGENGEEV

Compound | Ki [1] [nM] | Ki [2] [nM] | Ki [3] [nM]
COc1cccc2c1CCCC2CCCN1CCN(c2ccccn2)CC1 (stereo unspecified) | 7.88 | 5.95 | 55
COc1cccc2c(CCCN3CCN(c4ccccn4)CC3)cccc12 | 4.21 | 12.6 | 833
COc1cccc(C2CCC(N3CCN(c4ccccn4)CC3)CC2)c1 (trans isomer) | 53.1 | 118 | 767
COc1cccc2c(CCCNCCOc3ccccn3)cccc12 | 270 | 83.2 | 1300
COc1cccc2c1CCCC2CCCNCCOc1ccccn1 (stereo unspecified) | 26.4 | 12.7 | 83
COc1cccc(C2CCC(NCCOc3ccccn3)CC2)c1 (stereo in doubt) | 332 | 142 | > 850
COc1cccc(C2CCC(N3CCN(c4ccccc4OC)CC3)CC2)c1 (stereo in doubt; trans) | 43.3 | 4.49 | 312
